Data published in ChEMBL document CHEMBL5352503, “Nonpeptidic Oxazole-Based Prolyl Oligopeptidase Ligands with Disease-Modifying Effects on α-Synuclein Mouse Models of Parkinson's Disease” (J Med Chem, 2023).
Active and inactive are the calls of the source. The calls are words filed in the database; no cut-off is given here.

Key:
HEK293 [1] = test: Activation of PP2A in HEK293 cells assessed as decrease in inactive phosphorylated PP2Ac level at 1 uM incubated for 4 hrs by Western blot analysis; assay type: cell-based; details: Homo sapiens, filed as activator
Summary of the method: (§1)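 HEK-293 cells seeded 500,000/well, attached overnight, then exposed to compound (0.1% DMSO vehicle) for 4 or 24 h. Lysed in RIPA. Western blot with 30 μg protein on 4–20% gels, PVDF transfer, skim-milk block, primary antibody overnight at +4 °C. Detection by chemiluminescence, band OD normalized to β-actin or vinculin. pPP2Ac is the Tyr307-phosphorylated form.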

[2] = biological target: Prolyl endopeptidase FAP (Homo sapiens) (UniProt Q12884); test: Inhibition of human FAP expressed in Sf9 insect cells using […] at 1 to 10 uM preincubated for 15 mins followed by substrate addition and measured for 10 mins; details: dose 1-10 µM, time 25.0 min
Chain of Prolyl endopeptidase FAP (Homo sapiens) (Q12884 whole entry): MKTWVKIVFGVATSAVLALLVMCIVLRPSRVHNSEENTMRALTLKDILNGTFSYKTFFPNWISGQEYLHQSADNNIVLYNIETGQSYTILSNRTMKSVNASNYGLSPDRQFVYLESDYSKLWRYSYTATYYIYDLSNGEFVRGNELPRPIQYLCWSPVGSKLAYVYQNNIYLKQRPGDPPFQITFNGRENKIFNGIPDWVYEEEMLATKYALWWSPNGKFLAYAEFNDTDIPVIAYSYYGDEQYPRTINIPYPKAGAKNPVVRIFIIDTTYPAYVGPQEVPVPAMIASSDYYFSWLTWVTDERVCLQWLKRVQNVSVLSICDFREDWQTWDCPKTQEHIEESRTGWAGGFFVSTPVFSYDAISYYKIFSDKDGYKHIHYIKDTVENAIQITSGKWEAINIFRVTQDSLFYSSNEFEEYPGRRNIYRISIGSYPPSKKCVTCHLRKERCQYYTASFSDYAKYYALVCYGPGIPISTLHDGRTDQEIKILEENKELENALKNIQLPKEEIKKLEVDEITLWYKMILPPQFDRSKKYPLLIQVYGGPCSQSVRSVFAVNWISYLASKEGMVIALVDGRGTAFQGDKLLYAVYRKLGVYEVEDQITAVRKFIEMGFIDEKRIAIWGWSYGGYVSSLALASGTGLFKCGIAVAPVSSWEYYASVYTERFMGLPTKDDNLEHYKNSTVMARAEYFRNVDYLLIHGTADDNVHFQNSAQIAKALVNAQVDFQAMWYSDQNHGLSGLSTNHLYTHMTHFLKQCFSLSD
Summary of the method: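 Z-Gly-Pro-AMC at 50 μM, pH 8, in 0.05 M Tris-HCl with 0.1% glycerol, 1 mg/mL BSA and 140 mM NaCl. Enzyme preincubated with compound 15 min at 37 °C. AMC release read kinetically at ex 380/em 465 nm for at least 10 min at 37 °C.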

Mus musculus [3] = test: (§2) Neuroprotective activity against AAV2-CBA-GFP injected C57BL/6JRccHsd mouse model of Parkinson's disease assessed as change in tyrosine hydroxylase positive cell count in substantia nigra pars compacta at 10 mg/kg/day, ip administered for 2 weeks by optical density based analysis; assay type: functional, organism-based
HEK293 [4] = test: Activation of PP2A in HEK293 cells by measuring decrease in ratio between Tyr307 phosphorylated inactive PP2Ac to total PP2Ac at 1 uM incubated for 4 hrs by Western blot analysis; assay type: cell-based; details: Homo sapiens, filed as activator; summary of the method: as §1
Mus musculus [5] = test: Upregulation of LC3B-II level in C57BL/6JRccHsd mouse brain at 10 mg/kg, ip measured after 45 mins by Western blot analysis; assay type: functional, organism-based
Summary of the method: (§3)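 Mice given 10 mg/kg i.p. in 5% Tween-20 in 0.9% NaCl, with vehicle-injected controls. Brains collected 45 min after injection. Homogenates analysed by Western blot for pPP2A, PP2A and LC3BII, with OD normalized to β-actin or vinculin.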

HEK293 [6] = test: Activation of PP2A in HEK293 cells assessed as decrease in phosphorylated PP2Ac level at 10 uM incubated for 24 hrs by immunoblot analysis; assay type: cell-based; details: Homo sapiens; summary of the method: as §1
[7] = biological target: Dipeptidyl peptidase 4 (Homo sapiens) (UniProt P27487); test: Inhibition of human DPP4 using Ala-Pro-para-nitroanilide as substrate at 1 to 10 uM preincubated for 15 mins followed by substrate addition and measured for 10 mins; details: dose 1-10 µM, time 25.0 min
Chain of Dipeptidyl peptidase 4 (Homo sapiens) (P27487 whole entry, looked up): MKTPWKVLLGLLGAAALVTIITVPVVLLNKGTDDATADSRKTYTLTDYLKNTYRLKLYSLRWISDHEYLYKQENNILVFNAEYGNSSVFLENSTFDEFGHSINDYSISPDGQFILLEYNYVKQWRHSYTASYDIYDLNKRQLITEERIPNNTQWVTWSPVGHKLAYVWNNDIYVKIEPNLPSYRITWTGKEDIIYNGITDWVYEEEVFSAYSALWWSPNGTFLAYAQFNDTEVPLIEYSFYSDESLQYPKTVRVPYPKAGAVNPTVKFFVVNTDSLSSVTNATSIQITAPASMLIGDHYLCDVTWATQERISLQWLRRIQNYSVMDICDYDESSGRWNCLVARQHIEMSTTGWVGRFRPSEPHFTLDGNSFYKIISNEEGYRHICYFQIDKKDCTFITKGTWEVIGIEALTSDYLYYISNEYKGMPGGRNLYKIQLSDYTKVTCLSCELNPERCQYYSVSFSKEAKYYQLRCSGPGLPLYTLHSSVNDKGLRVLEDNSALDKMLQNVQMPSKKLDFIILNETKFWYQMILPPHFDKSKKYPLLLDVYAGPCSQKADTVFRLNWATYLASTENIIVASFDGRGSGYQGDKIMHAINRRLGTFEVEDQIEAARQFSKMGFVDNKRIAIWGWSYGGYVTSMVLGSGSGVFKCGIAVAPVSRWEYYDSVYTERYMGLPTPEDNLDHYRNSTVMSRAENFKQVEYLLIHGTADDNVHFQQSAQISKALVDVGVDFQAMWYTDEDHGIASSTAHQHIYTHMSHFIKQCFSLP
Summary of the method: (§4)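 Ala-Pro-pNA substrate at 25 μM for DPP4 (purified from human seminal plasma) or 150 μM for DPP9 (Sf9-expressed). Buffer pH 7.4: 0.05 M HEPES-NaOH, 0.1% Tween-20, 0.1 mg/mL BSA, 150 mM NaCl. Compound at 1 and 10 μM final, preincubated 15 min at 37 °C. pNA release read kinetically at 405 nm for at least 10 min.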

[8] = biological target: Alpha-synuclein (Homo sapiens) (UniProt P37840); test: Inhibition of alpha-synuclein (unknown origin) dimerization transfected in mouse Neuro2a cells at 10 uM incubated for 4 hrs by Protein-fragment complementation assay; assay type: cell-based
Mus musculus [9] = test: as §2, with “dopaminergic neuron immunoreactivity” for “cell count”; assay type: functional, organism-based
[10] = biological target: Dipeptidyl peptidase 2 (Homo sapiens) (UniProt Q9UHL4); test: Inhibition of recombinant human DPP2 using Lys-Ala-pNA as substrate at 1 to 10 uM preincubated for 15 mins followed by substrate addition and measured for 10 mins; details: dose 1-10 µM, time 25.0 min
Summary of the method: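 Recombinant human DPP2 with 1 mM Lys-Ala-pNA, pH 5.5, in 100 mM NaAc, 10 mM EDTA and 14 μg/mL aprotinin. Compound at 1 and 10 μM, preincubated 15 min at 37 °C. pNA release read kinetically at 405 nm for at least 10 min at 37 °C.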

Mus musculus [11] = test: Upregulation of total PP2Ac level in C57BL/6JRccHsd mouse brain at 10 mg/kg, ip measured after 45 mins by Western blot analysis; assay type: functional, organism-based; summary of the method: as §3
HEK293 [12] = test: Activation of PP2A in HEK293 cells assessed as decrease in phosphorylated PP2Ac level at 10 uM incubated for 4 hrs by immunoblot analysis; assay type: cell-based; details: Homo sapiens, filed as activator; summary of the method: as §1
[13] = biological target: Alpha-synuclein (Homo sapiens) (UniProt P37840); test: Inhibition of alpha-synuclein (unknown origin) dimerization transfected in PREP knockout HEK293 cells at 10 uM incubated for 4 hrs by luminescence based multimode plate reader method; assay type: cell-based
Summary of the method: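 Split Gaussia luciferase protein-fragment complementation in HEK-293 PREP-KO cells, run like the N2A protocol. Cells transfected with αSyn-Gluc1 and αSyn-Gluc2; 48 h later treated 4 h at 10 μM. Luminescence read after injecting native coelenterazine.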

Mus musculus [14] = test: Downregulation of alpha-syn oligomer expression in C57BL/6JRccHsd mouse striatum injected with AAV2-CBA-alpha-synuclein virus at 10 mg/kg/day, ip administered for 2 weeks by optical density based analysis; assay type: functional, organism-based
Summary of the method: (§5)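 Unilateral AAV2-CBA-αSyn was injected above the SNpc of male C57BL/6JRCcHsd mice. Dosing at 10 mg/kg/day i.p. by Alzet minipump began 4 weeks after injection. Brain sections were immunostained for oligomer-specific αSyn and optical density was measured in striatum and SNpc, with n = 7–9/group, reported as mean ± SEM.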

HEK293 [15] = test: Activation of PP2A in HEK293 cells assessed as increase in total PP2Ac level at 0.01 to 50 uM incubated for 4 hrs by Western blot analysis; assay type: cell-based; details: Homo sapiens, filed as activator, dose 0.01-50 µM; summary of the method: as §1
[16] = biological target: Dipeptidyl peptidase 9 (Homo sapiens) (UniProt Q86TI2); test: Inhibition of human DPP9 expressed in Sf9 insect cells using Ala-Pro-para-nitroanilide as substrate at 1 to 10 uM preincubated for 15 mins followed by substrate addition and measured for 10 mins; details: dose 1-10 µM, time 25.0 min; summary of the method: as §4
Chain of Dipeptidyl peptidase 9 (Homo sapiens) (Q86TI2 2-863 limits assumed): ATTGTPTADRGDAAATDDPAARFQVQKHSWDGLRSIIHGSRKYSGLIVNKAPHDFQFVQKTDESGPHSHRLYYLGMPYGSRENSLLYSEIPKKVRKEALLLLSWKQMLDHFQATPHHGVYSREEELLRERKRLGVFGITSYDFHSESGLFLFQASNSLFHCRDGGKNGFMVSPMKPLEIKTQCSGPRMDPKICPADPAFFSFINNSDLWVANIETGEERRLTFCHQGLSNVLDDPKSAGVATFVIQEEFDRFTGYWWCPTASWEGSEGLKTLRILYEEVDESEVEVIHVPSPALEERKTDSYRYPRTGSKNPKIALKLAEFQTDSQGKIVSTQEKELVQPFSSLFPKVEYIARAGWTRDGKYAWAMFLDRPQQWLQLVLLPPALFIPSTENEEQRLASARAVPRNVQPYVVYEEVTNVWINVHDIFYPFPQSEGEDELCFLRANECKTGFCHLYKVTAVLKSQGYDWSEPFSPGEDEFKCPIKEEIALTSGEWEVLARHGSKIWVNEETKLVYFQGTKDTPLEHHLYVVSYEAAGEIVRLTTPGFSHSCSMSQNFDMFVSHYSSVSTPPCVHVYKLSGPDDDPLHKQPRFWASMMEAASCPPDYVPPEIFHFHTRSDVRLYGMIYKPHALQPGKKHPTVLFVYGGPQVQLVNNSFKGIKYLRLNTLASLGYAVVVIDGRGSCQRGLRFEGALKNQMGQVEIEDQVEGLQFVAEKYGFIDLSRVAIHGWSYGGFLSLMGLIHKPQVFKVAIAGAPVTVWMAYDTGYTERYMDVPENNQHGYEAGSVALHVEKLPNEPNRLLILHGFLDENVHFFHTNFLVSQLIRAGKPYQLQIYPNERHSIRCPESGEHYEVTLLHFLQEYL

SH-SY5Y = test: Cytotoxicity against human SH-SY5Y cells assessed as cell viability at 1 to 100 uM incubated for 24 hrs by MTT assay; assay type: toxicity, cell-based; details: dose 1-100 µM
HEK293 [17] = test: Activation of PP2A in HEK293 cells assessed as increase in LC3B-II level at 0.1 to 10 uM incubated for 4 hrs by Western blot analysis; assay type: cell-based; details: Homo sapiens, filed as activator, dose 0.1-10 µM; summary of the method: as §1
Mus musculus [18] = test: Anti-parkinson activity in AAV2-CBA-alpha-synuclein virus vector injected Parkinson's disease C57BL/6JRccHsd mouse model assessed as motor deficit by measuring decrease in use of ipsilateral forepaw usage at 10 mg/kg/day, ip administered for 2 to 4 weeks of treatment by cylinder test; assay type: functional, organism-based; details: time 2-4 weeks
Summary of the method: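 Male C57BL/6JRCcHsd mice, 10–11 weeks old, got a unilateral AAV2-CBA-αSyn injection above the SNpc. Dosing started 4 weeks later at 10 mg/kg/day i.p. by Alzet minipump. Ipsilateral forepaw use was scored by cylinder test at 6 and 8 weeks post-injection, against vehicle-treated αSyn-injected and AAV-GFP control mice. Two-way ANOVA with Dunnett's comparisons was used.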

Mus musculus [19] = test: as §2, with “AAV2-CBA-alpha-synuclein virus vector” for “AAV2-CBA-GFP”, “dopaminergic neuron immunoreactivity” for “cell count”, “striatum” for “substantia nigra pars compacta”; assay type: functional, organism-based
Mus musculus [20] = test: as §2, with “AAV2-CBA-alpha-synuclein virus vector” for “AAV2-CBA-GFP”; assay type: functional, organism-based
HEK293 [21] = test: Activation of PP2A in HEK293 cells assessed as increase in total PP2Ac level at 10 uM incubated for 24 hrs by immunoblot analysis; assay type: cell-based; details: Homo sapiens, filed as activator; summary of the method: as §1
Mus musculus [22] = test: as §2, with “AAV2-CBA-alpha-synuclein virus vector” for “AAV2-CBA-GFP”, “dopaminergic neuron immunoreactivity” for “cell count”; assay type: functional, organism-based
HEK293 [23] = test: Induction of autophagic flux in HEK293 cells expressing GFP-LC3B-RFP at 10 uM incubated for 24 hrs by Hoechst staining based assay; assay type: functional, cell-based; details: Homo sapiens
HEK293 [24] = test: Induction of autophagy in PREP knockout HEK293 cells assessed as LC3B-II expression level at 10 uM incubated for 24 hrs by Western blot analysis; assay type: functional, cell-based; details: Homo sapiens
Summary of the method: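 HEK-293 PREP-KO cells, grown with 20% FBS, plated 500,000/well and attached overnight. Treated at 10 μM for 4 or 24 h (0.1% DMSO vehicle), then lysed in RIPA. LC3BII measured by Western blot, 30 μg protein loaded, band OD normalized to β-actin or vinculin.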

Neuron = test: Cytotoxicity against mouse primary neurons cells assessed as cell viability at 1 to 100 uM incubated for 48 hrs by MTT assay; assay type: toxicity, cell-based; details: dose 1-100 µM
Mus musculus [25] = test: Neuroprotective activity against AAV2-CBA-GFP injected C57BL/6JRccHsd mouse model of Parkinson's disease assessed as change in tyrosine hydroxylase positive dopaminergic neuron immunoreactivity in striatum at 10 mg/kg/day, ip administered for 2 weeks by optical density based analysis; assay type: functional, organism-based
[26] = Permeability of the compound across blood brain barrier in C57BL/6JRccHsd mouse at 1.86 uM, ip measured at 15 mins by LC-MS analysis; assay type: ADME, organism-based; details: 0.25 h
Summary of the method: (§6)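 Male C57BL/6JRCcHsd mice, 10 weeks old, dosed 10 mg/kg i.p. in 5% Tween-20 in 0.9% NaCl. Brains collected at 15, 30, 45, 60, 120 and 180 min. Brain compound concentration measured by LC-MS, and AUC0–180 min calculated.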

HEK293 [27] = test: Cytotoxicity against HEK293 cells assessed as cell viability at 1 to 100 uM incubated for 24 hrs by MTT assay; assay type: toxicity, cell-based; details: human, hek293, 24 h, dose 1-100 µM
HEK293 [28] = test: Activation of PP2A in HEK293 cells assessed as increase in total PP2Ac level at 10 uM incubated for 4 hrs by immunoblot analysis; assay type: cell-based; details: Homo sapiens, filed as activator; summary of the method: as §1
[29] = Drug elimination in C57BL/6JRccHsd mouse brain at 10 mg/kg, ip measured at 180 mins by LC-MS analysis; assay type: ADME, organism-based; details: in vivo, 3 h; summary of the method: as §6
[30] = biological target: Alpha-synuclein (Homo sapiens) (UniProt P37840); test: Inhibition of alpha-synuclein (unknown origin) dimerization transfected in HEK293 cells at 10 uM incubated for 4 hrs by luminescence based multimode plate reader method; assay type: cell-based
[31] = Permeability of the compound across blood brain barrier in C57BL/6JRccHsd mouse at 1.11 uM, ip measured at 30 mins by LC-MS analysis; assay type: ADME, organism-based; details: 0.5 h; summary of the method: as §6
[32] = In vivo inhibition of PREP in C57BL/6JRccHsd mouse liver at 10 mg/kg, ip measured for 3 hrs by LC-MS analysis relative to control; assay type: functional
HEK293 [33] = test: Activation of PP2A in HEK293 cells assessed as increase in LC3B-II level at 10 uM incubated for 4 hrs by immunoblot analysis; assay type: cell-based; details: Homo sapiens, filed as activator; summary of the method: as §1
Mus musculus [34] = test: Downregulation of alpha-syn oligomer in C57BL/6JRccHsd mouse substantia nigra pars compacta injected with AAV2-CBA-alpha-synuclein virus at 10 mg/kg/day, ip administered for 2 weeks by optical density based analysis; assay type: functional, organism-based; summary of the method: as §5
[35] = Activation of PP2A in HEK293 cells by measuring decrease in ratio between Tyr307 phosphorylated inactive PP2Ac to total PP2Ac incubated for 4 hrs by Western blot analysis; assay type: cell-based; details: Homo sapiens, HEK293, 4 h; summary of the method: as §1
HEK293 [36] = test: Activation of PP2A in HEK293 cells assessed as increase in LC3B-II level at 10 uM incubated for 24 hrs by immunoblot analysis; assay type: cell-based; details: Homo sapiens, filed as activator; summary of the method: as §1

Cc1nc(CCCc2ccccc2)oc1N1CCC[C@H]1C#N
Activity (HEK293 [1]): Active | inhibition [2]: inactive | Activity (Mus musculus [3]): inactive | Activity (HEK293 [4]): Active | Activity (Mus musculus [5]): Active | Activity (HEK293 [6]): inactive | inhibition [7]: inactive | inhibition [8]: Active | Activity (Mus musculus [9]): inactive | inhibition [10]: inactive | Activity (Mus musculus [11]): Active | Activity (HEK293 [12]): Active | inhibition [13]: inactive | Activity (Mus musculus [14]): Active | Activity (HEK293 [15]): Active | inhibition [16]: inactive | Activity (SH-SY5Y): Non-Toxic | Activity (HEK293 [17]): Active | Activity (Mus musculus [18]): Active | Activity (Mus musculus [19]): inactive | Activity (Mus musculus [20]): inactive | Activity (HEK293 [21]): Active | Activity (Mus musculus [22]): inactive | Activity (HEK293 [23]): Active | Activity (HEK293 [24]): inactive | Activity (Neuron): Non-Toxic | Activity (Mus musculus [25]): inactive | pBBB [26]: Permeable | Activity (HEK293 [27]): Non-Toxic | Activity (HEK293 [28]): Active | Drug excretion [29]: Not Active | inhibition [30]: Active | pBBB [31]: Permeable | inhibition in vivo at 10 mg/kg [32]: ~25% | Activity (HEK293 [33]): Active | Activity (Mus musculus [34]): inactive | EC50 [35]: 0.275 µM | Activity (HEK293 [36]): Active
